Calls of active or inactive are those of the source. The rule behind the calls is not given here.
Legend:
[1] = test system: Proto-oncogene tyrosine-protein kinase receptor Ret (Homo sapiens), P07949 [A883F]; experiment: Inhibition of RET isoform 9 A883F mutant (unknown origin) expressed in rat Rat1 assessed as reduction in RET phosphorylation at Y1062 residue at 1 to 100 nM measured after 2 hrs by Western blot analysis; assay type: cell-based
How it was run: (§1)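 Serum-starved RAT1 (RET point mutants) or NIH3T3 (RET rearrangements) cells expressing short RET-9 isoform, treated 2 h; 50 μg total lysate immunoblotted with anti-phospho-Y1062 and anti-phospho-Y905 RET antibodies, normalized to total RET; ECL detection. Compound from 50 mM DMSO stock diluted in growth medium.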

[2] = test system: Proto-oncogene tyrosine-protein kinase receptor Ret (Homo sapiens), P07949 [C634R]; experiment: Inhibition of RET isoform 9 C634R mutant (unknown origin) expressed in rat Rat1 assessed as reduction in RET phosphorylation at Y1062 residue at 0.3 nM measured after 2 hrs by Western blot analysis; assay type: cell-based
Sequence of Proto-oncogene tyrosine-protein kinase receptor Ret (Homo sapiens), P07949 [C634R] (P07949 whole entry C634R, canonical isoform): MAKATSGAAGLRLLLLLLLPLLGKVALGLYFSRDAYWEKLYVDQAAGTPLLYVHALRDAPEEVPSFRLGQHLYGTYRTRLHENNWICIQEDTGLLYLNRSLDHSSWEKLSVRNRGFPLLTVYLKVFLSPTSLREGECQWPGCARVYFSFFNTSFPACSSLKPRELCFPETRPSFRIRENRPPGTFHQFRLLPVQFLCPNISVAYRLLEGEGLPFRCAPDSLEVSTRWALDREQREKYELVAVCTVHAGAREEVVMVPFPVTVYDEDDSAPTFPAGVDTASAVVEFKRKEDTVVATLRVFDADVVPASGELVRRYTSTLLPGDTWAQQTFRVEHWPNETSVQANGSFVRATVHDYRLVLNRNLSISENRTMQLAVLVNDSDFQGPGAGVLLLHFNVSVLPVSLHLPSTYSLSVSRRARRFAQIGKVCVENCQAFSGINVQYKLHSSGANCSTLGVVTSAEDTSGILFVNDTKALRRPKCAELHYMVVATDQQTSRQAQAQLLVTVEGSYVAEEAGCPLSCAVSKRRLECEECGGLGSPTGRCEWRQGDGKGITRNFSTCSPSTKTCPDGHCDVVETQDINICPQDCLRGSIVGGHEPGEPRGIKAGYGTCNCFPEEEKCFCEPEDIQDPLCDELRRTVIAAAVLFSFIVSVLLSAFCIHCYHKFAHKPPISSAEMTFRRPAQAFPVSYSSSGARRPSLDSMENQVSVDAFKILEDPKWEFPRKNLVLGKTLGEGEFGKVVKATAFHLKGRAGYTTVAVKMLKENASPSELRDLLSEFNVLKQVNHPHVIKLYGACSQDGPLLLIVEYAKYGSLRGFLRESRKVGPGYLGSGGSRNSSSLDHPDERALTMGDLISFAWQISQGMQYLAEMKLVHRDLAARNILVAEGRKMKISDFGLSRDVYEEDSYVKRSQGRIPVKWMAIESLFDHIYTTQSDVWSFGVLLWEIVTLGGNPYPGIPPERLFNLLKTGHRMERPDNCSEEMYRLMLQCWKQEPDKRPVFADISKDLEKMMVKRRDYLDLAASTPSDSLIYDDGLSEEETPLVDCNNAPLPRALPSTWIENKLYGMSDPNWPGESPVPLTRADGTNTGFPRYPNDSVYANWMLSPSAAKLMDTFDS
How it was run: (§2)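 RAT1 fibroblasts expressing RET-9 C634R, serum-starved, treated 2 h with 0.1–10.0 nM; 50 μg lysate blotted for RET pY905 and pY1062, normalized to total RET; ECL detection.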

[3] = test system: GTPase HRas (Homo sapiens), P01112 [G12V]; experiment: Inhibition of HRAS G12V mutant (unknown origin) expressed in mouse NIH/3T3 cells assessed as reduction in MAPK phosphorylation up to 100 nM measured after 2 hrs by Western blot analysis; assay type: cell-based
Sequence of GTPase HRas (Homo sapiens), P01112 [G12V] (P01112 whole entry G12V): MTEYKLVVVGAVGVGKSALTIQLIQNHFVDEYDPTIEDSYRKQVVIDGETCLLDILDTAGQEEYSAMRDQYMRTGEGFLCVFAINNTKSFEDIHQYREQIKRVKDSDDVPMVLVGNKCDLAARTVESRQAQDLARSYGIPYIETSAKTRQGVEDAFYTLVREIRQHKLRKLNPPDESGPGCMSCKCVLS

[4] = test system: Mus musculus; experiment: In vivo inhibition of HRAS G12V mutant transfected in mouse NIH/3T3 cells implanted BALB/c nu/nu mouse assessed as reduction in MAPK phosphorylation in tumor at 1 mg/kg, po administered once daily via gavage for 3 days measured 3 hrs post-last dose by Western blot analysis; assay type: functional, organism-based
[5] = test system: Proto-oncogene tyrosine-protein kinase receptor Ret (Homo sapiens), P07949 [M918T]; experiment: Inhibition of Ret isoform 9 M918T mutant in human MZ-CRC-1 cells assessed as reduction in SHC phosphorylation at 0.3 to 30 nM measured after 2 hrs by Western blot analysis; assay type: cell-based
Sequence of Proto-oncogene tyrosine-protein kinase receptor Ret (Homo sapiens), P07949 [M918T] (P07949 whole entry M918T, the tested form may be a part, canonical isoform): as the sequence (P07949 whole entry C634R, canonical isoform) above, with R634C, M918T counted along it

[6] = biological target: NT-3 growth factor receptor (Homo sapiens) (UniProt Q16288); experiment: Binding affinity to wild-type human partial length TRKC (Q531 to G825 residues) expressed in mammalian expression system at 100 nM by Kinomescan method relative to control
[7] = test system: Proto-oncogene tyrosine-protein kinase receptor Ret (Homo sapiens), P07949 [V804L]; experiment: Inhibition of RET isoform 9 V804L mutant (unknown origin) expressed in rat Rat1 assessed as reduction in RET phosphorylation at Y1062 residue at 1 to 100 nM measured after 2 hrs by Western blot analysis; assay type: cell-based; how it was run: as §1
[8] = test system: 8505C; experiment: Cytotoxicity against RET deficient human 8505C cells supplemented with fresh medium containing compound for every 2 to 3 days measured during compound dosing; assay type: functional, cell-based
How it was run: (§3)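 Human RET-negative lines were seeded in six-well plates at 10000 cells/well, in 5% FCS (Nthy-ori-3-1) or 10% FCS (BCPAP, 8505-C, CALU-1, A549, PC-9). Drug or vehicle was added the day after plating, with medium changed every 2–3 days. Cells were counted every 2–3 days. IC50 was fitted from the last day of the growth curves.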

[9] = test system: 8505C; experiment: Effect on MAPK phosphorylation in RET deficient human 8505C cells at 1 to 100 nM measured after 2 hrs by western blot analysis; assay type: cell-based
[10] = species: Homo sapiens; experiment: Effect on MAPK phosphorylation in RET deficient human Calu1 cells at 1 to 100 nM measured after 2 hrs by western blot analysis
[11] = biological target: Coiled-coil domain-containing protein 6/Tyrosine-protein kinase receptor RET (Homo sapiens) (UniProt P07949+Q16204); experiment: Inhibition of CCDC6/RET in human LC2/ad cells assessed as reduction in MAPK phosphorylation at 0.3 to 30 nM measured after 2 hrs by Western blot analysis; assay type: cell-based
Sequence of Coiled-coil domain-containing protein 6/Tyrosine-protein kinase receptor RET (Homo sapiens) (P07949 29-1114 limits assumed): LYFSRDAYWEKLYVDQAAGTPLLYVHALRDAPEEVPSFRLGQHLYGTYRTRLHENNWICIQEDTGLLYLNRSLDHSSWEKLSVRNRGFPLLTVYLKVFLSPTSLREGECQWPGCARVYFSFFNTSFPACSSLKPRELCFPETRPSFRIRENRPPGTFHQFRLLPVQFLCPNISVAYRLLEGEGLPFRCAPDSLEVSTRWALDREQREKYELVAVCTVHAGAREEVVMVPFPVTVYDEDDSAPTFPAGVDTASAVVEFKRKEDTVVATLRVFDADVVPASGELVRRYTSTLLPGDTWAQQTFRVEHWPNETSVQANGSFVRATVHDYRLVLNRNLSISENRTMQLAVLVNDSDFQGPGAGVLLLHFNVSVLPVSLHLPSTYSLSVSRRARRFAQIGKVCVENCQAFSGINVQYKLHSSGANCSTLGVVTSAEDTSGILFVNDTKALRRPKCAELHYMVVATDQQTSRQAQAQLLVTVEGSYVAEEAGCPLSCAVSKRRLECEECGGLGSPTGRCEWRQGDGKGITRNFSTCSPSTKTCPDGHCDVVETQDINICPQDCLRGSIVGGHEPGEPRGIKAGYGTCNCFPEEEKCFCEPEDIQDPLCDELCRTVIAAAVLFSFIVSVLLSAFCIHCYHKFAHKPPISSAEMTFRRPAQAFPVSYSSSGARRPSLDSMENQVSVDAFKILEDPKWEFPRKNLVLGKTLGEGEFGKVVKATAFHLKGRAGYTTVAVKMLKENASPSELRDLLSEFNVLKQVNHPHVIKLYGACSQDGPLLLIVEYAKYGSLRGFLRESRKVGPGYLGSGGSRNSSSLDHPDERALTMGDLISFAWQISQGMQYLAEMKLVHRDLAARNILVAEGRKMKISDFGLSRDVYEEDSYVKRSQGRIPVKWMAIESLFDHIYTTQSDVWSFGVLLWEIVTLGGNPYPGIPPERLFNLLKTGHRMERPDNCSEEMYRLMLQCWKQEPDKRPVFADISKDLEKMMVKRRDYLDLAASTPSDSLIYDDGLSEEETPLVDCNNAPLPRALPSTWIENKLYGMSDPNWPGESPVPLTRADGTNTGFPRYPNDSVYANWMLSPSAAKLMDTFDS
Sequence of Coiled-coil domain-containing protein 6/Tyrosine-protein kinase receptor RET (Homo sapiens) (Q16204 2-474 partner limits assumed): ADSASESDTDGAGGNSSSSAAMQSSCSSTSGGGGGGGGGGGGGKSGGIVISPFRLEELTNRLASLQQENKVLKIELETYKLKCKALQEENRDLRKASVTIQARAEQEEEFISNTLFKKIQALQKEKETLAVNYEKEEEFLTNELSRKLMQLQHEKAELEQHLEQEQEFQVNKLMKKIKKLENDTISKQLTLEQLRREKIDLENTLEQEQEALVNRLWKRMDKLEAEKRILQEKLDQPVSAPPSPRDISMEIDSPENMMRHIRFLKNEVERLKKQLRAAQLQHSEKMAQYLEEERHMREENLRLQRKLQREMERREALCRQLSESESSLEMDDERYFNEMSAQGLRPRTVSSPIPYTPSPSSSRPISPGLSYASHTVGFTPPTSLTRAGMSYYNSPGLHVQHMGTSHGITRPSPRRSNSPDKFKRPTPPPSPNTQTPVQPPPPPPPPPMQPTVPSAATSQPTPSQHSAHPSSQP

[12] = biological target: Vascular endothelial growth factor receptor 2 (Homo sapiens, UniProt P35968); experiment: Inhibition of recombinant human His-tagged VEGFR2 cytoplasmic domain (789 to 1356 residues) expressed in baculovirus expression system using peptide substrate preincubated for 60 mins followed by substrate addition by microfluidic assay
[13] = test system: A549; experiment: Cytotoxicity against RET deficient human A549 cells supplemented with fresh medium containing compound for every 2 to 3 days measured during compound dosing; assay type: functional, cell-based; how it was run: as §3
[14] = Toxicity in BALB/c nu/nu mouse assessed as change in albumin level at 10 mg/kg, po administered daily for 7 days; assay type: organism-based; details: in vivo, 168 h
How it was run: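 Mice dosed orally with 10 mg/kg/day for 7 days; standard blood markers of organ damage measured.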

[15] = test system: Mus musculus; experiment: In vivo inhibition of RET isoform 9 C634Y mutant transfected in mouse NIH/3T3 cells implanted BALB/c nu/nu mouse assessed as reduction in SHC phosphorylation at 3 mg/kg, po administered once daily via gavage for 2 days measured 3 hrs post-last dose by Western blot analysis
[16] = test system: Proto-oncogene tyrosine-protein kinase receptor Ret (Homo sapiens), P07949 [M918T]; experiment: Inhibition of Ret isoform 9 M918T mutant in human MZ-CRC-1 cells assessed as reduction in phosphorylation at Y1062 residue at 0.3 to 30 nM measured after 2 hrs by Western blot analysis; assay type: cell-based
[17] = biological target: Proto-oncogene tyrosine-protein kinase receptor Ret (Homo sapiens, UniProt P07949); experiment: Inhibition of recombinant human GST-tagged RET cytoplasmic domain (658 to 1114 residues) expressed in baculovirus expression system using 5'FAM-EPLYWSFPA as substrate preincubated for 60 mins followed by substrate addition by microfluidic assay
[18] = biological target: Tyrosine-protein kinase Lyn (Homo sapiens) (UniProt P07948); experiment: Binding affinity to wild-type human partial length LYN (C219 to Q511 residues) expressed in bacterial expression system at 100 nM by Kinomescan method relative to control
[19] = test system: Proto-oncogene tyrosine-protein kinase receptor Ret (Homo sapiens), P07949 [A883F]; experiment: Inhibition of RET isoform 9 A883F mutant (unknown origin) expressed in rat Rat1 assessed as reduction in RET phosphorylation at Y905 residue at 1 to 100 nM measured after 2 hrs by Western blot analysis; assay type: cell-based; how it was run: as §1
[20] = Toxicity in BALB/c nu/nu mouse assessed as change in globulin level at 10 mg/kg, po administered daily for 7 days; assay type: organism-based; details: in vivo, 168 h
[21] = Toxicity in BALB/c nu/nu mouse assessed as change in glucose level at 10 mg/kg, po administered daily for 7 days; assay type: organism-based; details: in vivo, 168 h
[22] = species: Homo sapiens; experiment: Inhibition of NCOA4/RET isoform 9 (unknown origin) expressed in mouse NIH/3T3 cells assessed as reduction in RET phosphorylation at Y1062 residue at 1 to 100 nM measured after 2 hrs by Western blot analysis; assay type: cell-based; how it was run: as §1
[23] = test system: Proto-oncogene tyrosine-protein kinase receptor Ret (Homo sapiens), P07949 [C634R]; experiment: Inhibition of RET isoform 9 C634R mutant (unknown origin) expressed in rat Rat1 assessed as reduction in RET phosphorylation at Y905 residue at 3 nM measured after 2 hrs by Western blot analysis; assay type: cell-based; how it was run: as §2
[24] = species: Homo sapiens; experiment: Inhibition of CCDC6/RET isoform 9 (unknown origin) expressed in mouse NIH/3T3 cells assessed as reduction in RET phosphorylation at Y1062 residue at 1 to 100 nM measured after 2 hrs by Western blot analysis; assay type: cell-based; how it was run: as §1

Sequence of Proto-oncogene tyrosine-protein kinase receptor Ret (Homo sapiens), P07949 [A883F] (P07949 whole entry A883F, canonical isoform): as the sequence (P07949 whole entry C634R, canonical isoform) above, with R634C, A883F counted along it

Compound: CC(C)(C)c1cc(NC(=O)Cc2ccc(-n3cnc4cc(-c5ccc(S(C)(=O)=O)cc5)ccc43)cc2)no1
- inhibition [1]: Active
- inhibition [2]: Active
- inhibition [3]: inactive
- inhibition [4]: inactive
- inhibition [5]: Active
- Activity [6]: > 90%
- inhibition [7]: Active
- IC50 [8]: > 100 nM
- Activity [9]: inactive
- Activity [10]: inactive
- inhibition [11]: inactive
- IC50 [12]: 3 nM
- IC50 [13]: > 100 nM
- Activity [14]: Non-Toxic
- inhibition [15]: Active
- inhibition [16]: Active
- IC50 [17]: 1 nM
- Activity [18]: > 90%
- inhibition [19]: Active
- Activity [20]: Non-Toxic
- Activity [21]: Non-Toxic
- inhibition [22]: Active
- inhibition [23]: 100%
- inhibition [24]: Active

Source: ChEMBL document CHEMBL4354879, “Bioisosteric Discovery of NPA101.3, a Second-Generation RET/VEGFR2 Inhibitor Optimized for Single-Agent Polypharmacology” (J Med Chem, 2020)
